Measurements taken from publication PMC5482095 (Molecular Medicine Reports, 2017).
Converted amounts (≈) assume the structure as drawn.

Columns and labels:
[1] = test system: BALB/c 3T3 cells; assay: MTT cytotoxicity assay, 3T3 fibroblasts; assay type: cell-based, murine; details: for IC50: Mus musculus, BALB/c3T3, 240 h, read-out: IC50 3T3
[2] = test system: mES-D3 cells; assay: MTT cytotoxicity assay, embryonic stem cells; assay type: cell-based, murine; details: Mus musculus, Embryonic stem cell, 240 h, read-out: IC50 ES
[3] = cited from earlier work
[4] = test system: mES-D3 cells and BALB/c-3T3 cells; assay: Classification of embryotoxicity by the ECVAM prediction model; parameters: species or system murine; details: prediction model from mean IC50 3T3, IC50 ES and ID50
Summary of the method: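 Class (non-, weak or strong embryotoxic) comes from the ECVAM linear discriminant prediction model using mean IC50 3T3, IC50 ES and ID50. ID50 setup: 1,000 mES cells per 20 µl hanging drop without LIF for 3 days, then suspension for 2 days, then 100 EBs/well on 0.1% gelatin for 5 days. Compound is present from day 0. On day 10, α/β-MHC expression is measured by RT-PCR against GAPDH, giving the 50%-suppression concentration (mean of three repeats).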

[5] = test system: mice; details: cited from earlier work
[6] = test system: mouse preimplantation embryos; details: in vivo; cited from earlier work
[7] = toxicological studies; cited from earlier work

Row | Compound | IC50 [1] [µg/mL] | IC50 [2] [µg/mL] | Known in vivo embryotoxic potential [3] | Classification of the embryotoxicity [4] | Classification of the embryotoxicity according to the PM (in words) [4] | Oral lethal dose [5] | Influence on development of preimplantation embryos [6] | IC50 3T3 ([1]; BALB/c 3T3 cells, 10 days of culture, MTT, mean ± standard error of the mean of three experiments) [µg/mL] | Toxicity in vivo [7]
1 | O=c1[nH]cc(F)c(=O)[nH]1 [5-fluorouracil, reference compound] | 0.244 ± 0.051 (≈ 1.88 µM) | 0.08 ± 0.016 (≈ 0.615 µM) | strong embryotoxicity | Strong | strong embryotoxicity | – | – | – | –
2 | CC(C)c1cc2c(c(O)c1O)[C@@]1(C(=O)O)CCCC(C)(C)[C@@H]1CC2 [Carnosic acid] | 26.3 ± 3.86 (≈ 79.1 µM) | 5.77 ± 1.3 (≈ 17.4 µM) | – | Weak | weak embryotoxicity | 7,100 mg/kg of body weight | – | – | –
3 | CCCCCCCCOC(=O)c1ccccc1C(=O)OCCCCCCCC [Dioctyl phthalate, dioctyl phthalate] | 213 ± 28.2 (≈ 547 µM) | 124 ± 24.9 (≈ 316 µM) | – | Weak | weak embryotoxicity | – | – | – | –
4 | C=CCc1ccc(O)c(OC)c1 [Eugenol, eugenol] | 9.44 ± 2.85 (≈ 57.5 µM) | 1.93 ± 0.329 (≈ 11.7 µM) | – | Strong | strong embryotoxicity | – | may induce a significantly increased rate of cell death and affect the development of embryo | – | –
5 | CC1(C)S[C@@H]2[C@H](NC(=O)Cc3ccccc3)C(=O)N2[C@H]1C(=O)O [Penicillin G, penicillin G, reference compound] | 1160 ± 69.1 (≈ 3470 µM) | 1570 ± 152 (≈ 4690 µM) | – | None | non-embryotoxicity | – | – | – | –
6 | procyanidin | – | – | – | None | non-embryotoxicity | – | – | 12.100 ± 1.828 | nontoxic and does not cause any detrimental effects in vivo
